PAFAH1B3 FP inh = inhibitors of human PAFAH1B3; Q15102; recombinant PAFAH1B3, FP-rhodamine probe, fluorescence polarization; inhibition, % at 3.39 µM; 0.28% of 340,000 active;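 active = inhibition above the screen-wide average of all tested compounds plus 3 SD, cut at about 25% in these data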;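 also: 0% = enzyme with DMSO only and 100% = wells lacking PAFAH1B3 protein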
Target sequence (Q15102 whole entry, looked up): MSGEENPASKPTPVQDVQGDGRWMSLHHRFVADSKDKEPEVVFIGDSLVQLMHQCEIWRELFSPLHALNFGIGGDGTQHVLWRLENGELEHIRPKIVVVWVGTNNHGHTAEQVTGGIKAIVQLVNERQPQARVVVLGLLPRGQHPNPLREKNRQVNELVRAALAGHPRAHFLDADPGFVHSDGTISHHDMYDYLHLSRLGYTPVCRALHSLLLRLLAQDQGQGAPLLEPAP
pPAFAH inh = pPAFAH (human) enzyme inhibition; Q13093; recombinant pPAFAH, FP-rhodamine probe fluorescence polarization; inhibition, % at 3.39 µM; 1.5% of 330,000 active; AID 463082;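 active = inhibition above the mean inhibition across the screen plus 3 SD, cut at about 25% in these data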;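 also: inhibitors block binding of the rhodamine activity-based probe so polarization drops; 0% = enzyme with DMSO and 100% = wells lacking pPAFAH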
HTRA1 inhibitor = inhibitors of human serine peptidase HTRA1; inhibition, % at 5.96 µM; recombinant HTRA1, FP-rhodamine activity-based probe, fluorescence polarization; AID 504803; 0.5% of 340,000 active; in the data active = inhibition above about 36%;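 also: 0% = enzyme with DMSO and 100% = wells lacking enzyme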
PAFAH2 inh = PAFAH2 (human) inhibition. Q99487. recombinant PAFAH2, FP-rhodamine activity probe, fluorescence polarization. inhibition, % at 3.39 µM. 0.99% of 340,000 active. AID 492956;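 active = inhibition above the mean over all tested compounds plus 3 SD, cut at about 30% in these data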;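 also: inhibitors block probe labeling of enzyme so polarization drops; 0% = enzyme with DMSO and 100% = wells lacking PAFAH2 protein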
PAFAH1B2 inh = inhibitors of human PAFAH1B2. P68402. recombinant PAFAH1B2, FP-rhodamine activity probe, fluorescence polarization. inhibition, % at 3.39 µM. 1.2% of 340,000 active. AID 492953;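 active = inhibition above the mean of all tested compounds plus 3 SD, cut at about 24% in these data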;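 also: 0% = enzyme with DMSO and 100% = wells lacking PAFAH1B2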
Target sequence (P68402 whole entry, looked up): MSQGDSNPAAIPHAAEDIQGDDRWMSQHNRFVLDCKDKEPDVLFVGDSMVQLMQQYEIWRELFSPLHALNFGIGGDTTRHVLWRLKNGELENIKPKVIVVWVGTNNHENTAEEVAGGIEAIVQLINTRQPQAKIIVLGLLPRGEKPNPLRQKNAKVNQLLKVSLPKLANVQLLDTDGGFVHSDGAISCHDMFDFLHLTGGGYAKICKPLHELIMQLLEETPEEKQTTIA
ABHD4 inh = inhibitors of mouse ABHD4 | Q8VD66 | inhibition, % at 8.92 µM | 0.54% of 370,000 active | purified mABHD4, FP-Rh probe fluorescence polarization;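 active = inhibition exceeding the mean over every tested compound plus 3 SD, cut at about 30% in these data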;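 also: 0% = plate median of compound wells and 100% = S159A mutant with DMSO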
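Assay system: wild-type mouse ABHD4 protein; compound: single nominal dose of 8.92 µM, 0.89% DMSO final; schedule: 45 min + 60 min at 25 °C; measured by: FP readout, ex 525 nm / em 598 nm; evaluation: % inhibition of FP-Rh probe binding versus controls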
PAFAH1B3 conf FP = confirmation of human PAFAH1B3 inhibitors; shares compounds with PAFAH1B3 FP inh; recombinant PAFAH1B3, FP-Rh activity-based probe, fluorescence polarization; inhibition, % at 3.39 µM; 30% of 390 active; AID 493032;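 active = average inhibition over triplicate runs above the hit cutoff set in the earlier primary screen, cut at about 25% in these data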;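 also: 0% = enzyme with DMSO and 100% = wells lacking PAFAH1B3 protein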
HTRA1 conf = confirmation of human HTRA1 inhibitors | shares compounds with HTRA1 inhibitor | recombinant HTRA1, FP-rhodamine activity-based probe, fluorescence polarization | inhibition, % at 5.96 µM | 66% of 1,600 active | AID 540248;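 active = mean inhibition over three repeats above a set limit taken from the earlier primary screen, cut at about 37% in these data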;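 also: 0% = HTRA1 with DMSO and 100% = wells lacking HTRA1; inhibitors block probe binding so polarization drops and inhibition rises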
ABHD4 confirm = ABHD4 (mouse) inhibition, FP confirmation. shares compounds with ABHD4 inh. purified mABHD4, FP-Rh probe fluorescence polarization. inhibition, % at 8.92 µM. 55% of 1,800 active;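 active = mean inhibition across replicates above the hit cutoff set in the primary screen, cut at about 30% in these data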;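 also: 0% = wild-type ABHD4 with DMSO and 100% = catalytically dead S159A mutant with DMSO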
* = called active by the depositor; . = no result given. Hits are enriched below; roughly 2.8% of the tested compounds scored in any of these assays.

SMILES | PAFAH1B3 FP inh | pPAFAH inh | HTRA1 inhibitor | PAFAH2 inh | PAFAH1B2 inh | ABHD4 inh | HTRA1 conf | ABHD4 confirm | others
O=C(NCCN1CCC2(CC1)C(=O)NCN2c1ccccc1)c1cc(C(F)(F)F)ccc1C(F)(F)F | . | . | . | . | . | 11 | . | .
Cc1cccc(OCCn2cccc2/C=C2/C(=O)NC(=O)N(Cc3ccco3)C2=O)c1 | . | 22 | . | . | . | -2 | . | .
CC(=O)N1c2ccccc2C(c2ccccc2)=NCC1C(=O)NCc1ccccc1 (stereo unspecified) | . | . | . | . | . | 1 | . | .
NCCc1cc(O)c(O)cc1O | 88* | . | 73* | 72* | 55* | 45* | 48* | 92*
O=C(COC(=O)Cc1ccccc1)NC(=O)NC1CCCCC1 | 7 | -4 | 36* | 10 | 2 | 2 | 38* | .
Cc1ccc(C(=O)NCCN2CCC3(CC2)C(=O)NCN3c2ccccc2)cc1 | . | . | . | . | . | 1 | . | .
COC(=O)C1=C(c2ccc(F)cc2OCc2ccccc2)C[C@@H]2CC[C@H]1N2C(=O)NCCN1CCOCC1 | 2 | -1 | -7 | 1 | 0 | 2 | . | .
CNC1(c2ccc(F)cc2)CCCCC1 | 9 | . | 3 | 0 | 1 | -1 | . | .
CN(C)[C@@H]1C(=O)C(C(N)=O)=C(O)[C@@]2(O)C(=O)C3=C(O)c4c(O)cccc4[C@@](C)(O)C3C[C@@H]12 (stereo partly specified) | 30* | 32* | 22 | 21 | 16 | 64* | . | 9 | PAFAH1B3 conf FP=13
CCOC(=O)C1CCCN(c2ccc([N+](=O)[O-])c3nonc23)C1 (stereo unspecified) | 39* | . | 47* | 46* | 50* | 67* | 56* | 56*
CC(C)C(CN1CCC(C)(c2cccc(O)c2)[C@@H](C)C1)NC(=O)C1Cc2ccc(O)cc2CN1 (stereo partly specified) | . | . | . | . | . | -2 | . | .
C=CCN1C(=O)NC(=O)/C(=C\c2ccc(-c3ccccc3[N+](=O)[O-])o2)C1=O | 7 | 6 | 1 | 22 | 4 | 2 | . | .
CN(C)[C@@H]1C(=O)C(C(N)=O)=C(O)[C@@]2(O)C(=O)C3=C(O)c4c(O)ccc(Cl)c4[C@@](C)(O)[C@H]3C[C@@H]12 | 15 | 30* | 40* | 12 | 9 | 57* | 15 | 8
O=C1NC(=O)C(=Cc2ccc(Oc3ccc([N+](=O)[O-])cc3)cc2)C(=O)N1 | 3 | 1 | -5 | 4 | 7 | . | . | .
N=c1c2c(-c3ccccc3)c(-c3ccccc3)n(Cc3ccccc3)c2ncn1C1CCC(O)CC1 (stereo unspecified) | . | . | . | . | . | 7 | . | .
COc1ccccc1CCNCc1cc2c(cc1[N+](=O)[O-])OCO2 | 2 | 8 | 42* | 5 | 7 | 14 | 10 | .
CC[n+]1c(-c2ccccc2)c2cc(N)ccc2c2ccc(N)cc21 | 90* | . | 109* | 82* | 65* | 82* | 118* | 105*
COc1cccc(-n2c(/C=C/c3ccc(O)c(O)c3)nc3ccccc3c2=O)c1 | -9 | 33* | 58* | 7 | 1 | 21 | 47* | .
Oc1ccc(/C=N/NP(=S)(c2ccccc2)c2ccccc2)cc1O | 3 | 19 | 58* | 3 | 2 | 24 | 62* | .
CC1=C[C@@H]2c3cccc4[nH]cc(c34)C[C@H]2N(C)C1 | 14 | 5 | 40* | 6 | -1 | 19 | 16 | .
C=CCN1CCc2cccc3c2[C@H]1Cc1ccc(O)c(O)c1-3 | 8 | 17 | 63* | -7 | -3 | 44* | 80* | 24
CC[C@H](C(N)=O)N1CCCC1=O | . | . | . | . | . | 2 | . | .
CN1C(=O)CCS(=O)(=O)C1c1ccc(Cl)cc1 (stereo unspecified) | . | . | . | . | . | 3 | . | .
Cn1ccnc1P(=S)(c1nccn1C)c1nccn1C | 12 | 0 | 71* | 9 | -1 | 3 | 106* | .

Compound activity deposited in PubChem BioAssay by The Scripps Research Institute Molecular Screening Center.
